This passage reports Ratio EC50, Activity and EC50 results from ChEMBL document CHEMBL4665714 (Bioorg Med Chem Lett, 2020).

SMILES strings stand for the structures. Active and inactive are the calls of the source. No cut-off for these calls is given here.

The term EC50 denotes the concentration needed to bring the measured effect to its halfway point.

Test [1] deals with Retinoid isomerohydrolase (Bos taurus) (UniProt Q28175). In words: Potency index, ratio of (R)-MB001 EC50 to test compound EC50 for inhibition of RPE65 in bovine RPE microsomes assessed as reduction in 11-cis-retinol production using all-trans-retinol as substrate pre-incubated with enzyme for 5 mins followed by further incubation with all-trans-retinol for 1 hr by normal phase HPLC analysis. The note with it: Retina, Microsome, time 65.0 min.
Sequence of Retinoid isomerohydrolase (Bos taurus) (Q28175 2-533 limits assumed): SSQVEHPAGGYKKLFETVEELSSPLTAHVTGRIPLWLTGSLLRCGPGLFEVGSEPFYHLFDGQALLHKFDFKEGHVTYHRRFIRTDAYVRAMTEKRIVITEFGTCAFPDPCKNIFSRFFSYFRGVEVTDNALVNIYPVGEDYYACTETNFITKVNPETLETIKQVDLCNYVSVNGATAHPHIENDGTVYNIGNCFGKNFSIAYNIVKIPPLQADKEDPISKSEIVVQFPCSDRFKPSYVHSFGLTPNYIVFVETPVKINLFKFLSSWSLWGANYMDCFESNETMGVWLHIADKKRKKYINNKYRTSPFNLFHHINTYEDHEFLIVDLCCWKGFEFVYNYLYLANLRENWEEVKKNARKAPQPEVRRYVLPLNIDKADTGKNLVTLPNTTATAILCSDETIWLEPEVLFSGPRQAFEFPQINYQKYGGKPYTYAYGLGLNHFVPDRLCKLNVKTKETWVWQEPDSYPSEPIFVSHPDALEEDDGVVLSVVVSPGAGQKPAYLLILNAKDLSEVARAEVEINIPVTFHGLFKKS

In test [2] the test system is ARPE-19. In words: Cytoprotective activity against human ARPE-19 cells assessed as reduction in all-trans-retinal induced cytotoxicity at 18 to 90 uM incubated for 6 hrs in presence of all-trans-retinal by CellTiter-Glo luminescent cell viability assay. In kind it is functional, cell-based. Conditions: dose microM 18-90, time 6.0 hrs. For orientation: ATP-based viability assays read luminescence as a measure of living cells.

The target of test [3] is Retinoid isomerohydrolase (Bos taurus, UniProt Q28175). Briefly: Inhibition of RPE65 in bovine RPE microsomes assessed as reduction in 11-cis-retinol production using all-trans-retinol as substrate pre-incubated with enzyme for 5 mins followed by further incubation with all-trans-retinol for 1 hr by normal phase HPLC analysis. On the set-up: species or system Retina, Microsome. A digest of the protocol:
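All-trans-retinol added to the enzyme mixture and incubated 1 h at 37 °C. Quenched with methanol and extracted into hexane. Inhibition taken from the fall in 11-cis-retinol production.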

Test [4] deals with ARPE-19. In words: Cytoprotective activity against human ARPE-19 cells assessed as reduction in all-trans-retinal induced cytotoxicity by measuring cell surveillance rate at 90 uM incubated for 6 hrs in presence of all-trans-retinal by CellTiter-Glo luminescent cell viability assay relative to control. In kind it is functional. In short, it runs like this: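 ARPE-19 (human RPE line) cells given test agent at 18, 45 or 90 μM together with all-trans-retinal 385 μM. Incubated 6 h at 37 °C, then viability read by CellTiter-Glo luminescence. Mean ±SE, n=3, t-test.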

Sequence of Retinoid isomerohydrolase (Q28175 whole entry): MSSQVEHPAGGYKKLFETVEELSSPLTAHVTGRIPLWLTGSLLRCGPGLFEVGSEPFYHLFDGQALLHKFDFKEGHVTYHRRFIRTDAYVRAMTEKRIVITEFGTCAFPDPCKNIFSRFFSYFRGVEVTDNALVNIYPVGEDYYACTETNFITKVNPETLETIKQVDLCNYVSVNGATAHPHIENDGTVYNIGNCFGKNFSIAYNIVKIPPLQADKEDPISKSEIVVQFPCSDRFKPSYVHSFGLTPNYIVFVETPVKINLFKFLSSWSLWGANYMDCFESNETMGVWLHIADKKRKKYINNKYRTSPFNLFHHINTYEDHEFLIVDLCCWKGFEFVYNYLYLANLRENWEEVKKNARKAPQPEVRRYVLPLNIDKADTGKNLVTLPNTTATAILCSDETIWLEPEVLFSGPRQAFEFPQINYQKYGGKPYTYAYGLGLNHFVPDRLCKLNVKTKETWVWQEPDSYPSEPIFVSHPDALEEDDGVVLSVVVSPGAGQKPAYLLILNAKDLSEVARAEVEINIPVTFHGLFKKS

In the case of `NCCC(O)c1cccc(OCC(CCCF)CCCF)c1` (stereo in doubt; 14) [listing 1 of 2 here], the Ratio EC50 in test [1] amounted to 2. In addition, the result in the test with ARPE-19 [2] was Active.
With `CC1=C(COc2cccc([C@H](O)CCN)c2)C(C)(C)CCC1`, in the test with ARPE-19 [2], the outcome was Active. Moreover, the EC50 in test [3] was found to be 323 nM.
In the case of `NCCC(O)c1cccc(OCC(CCCF)CCCF)c1` (racemic) [listing 1 of 2 here], in test [3], the EC50 worked out at 166 nM.
`NCCC(O)c1cccc(OCC(CCCF)CCCF)c1` (racemic) [listing 2 of 2 here]: in test [1], the Ratio EC50 amounted to 2. Besides, the result in the test on ARPE-19 [2] was Active.
On to `NCCC(O)c1cccc(OCC(CCCF)CCCF)c1` (stereo in doubt; 14) [listing 2 of 2 here], for which the EC50 in test [3] was 196 nM. Further, the Activity with ARPE-19 [4] was found to be 100%.
